ChEMBL document CHEMBL2380302, “Synthesis of 3-O-propargylated betulinic acid and its 1,2,3-triazoles as potential apoptotic agents” (Eur J Med Chem, 2013)
Active and inactive are the calls of the source. The rule behind the calls is not given here.

Assays:
CV-1 = test: Induction of apoptosis in african green monkey CV1 cells assessed as DNA ladder formation at 10 to 60 uM after 24 hrs by DNA agarose gel electrophoresis; assay type: cell-based; conditions: chlorocebus aethiops, cv-1, 24 h
How it was run: (§1)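 DNA fragmentation assay in HL-60 cells (2 × 10⁶ cells/well) or CV-1 cells, treated for 24 h. Cells were lysed in Tris–HCl pH 8.0/NaCl/EDTA/Triton X-100 with proteinase K (200 µg/mL) at 50 °C for 1 h, then DNase-free RNase for 90 min. DNA was phenol:chloroform extracted and ethanol precipitated. Gels were 1% agarose in TAE at 80 V for 1.5 h. Camptothecin (5 µM, 6 h) served as positive control in HL-60.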

HL-60 [1] = test: Induction of apoptosis in human HL60 cells assessed as DNA ladder formation at 20 to 30 uM after 24 hrs by DNA agarose gel electrophoresis; assay type: functional, cell-based; how it was run: as §1
DU-145 [2] = test: Cytotoxicity against human DU145 cells at 30 uM after 48 hrs by SRB assay; assay type: functional; conditions: DU-145, 48 h, read-out: GI
SF-295 [3] = test: Cytotoxicity against human SF295 cells at 30 uM after 48 hrs by SRB assay; assay type: functional; conditions: SF-295, 48 h, read-out: GI
PC-3 [4] = test: Cytotoxicity against human PC3 cells at 10 uM after 48 hrs by SRB assay; assay type: functional; conditions: PC-3, 48 h, read-out: GI
HL-60 [5] = test: Ratio of betulinic acid IC50 to compound IC50 for human HL60 cells; assay type: functional
PC-3 [6] = test: Cytotoxicity against human PC3 cells at 30 uM after 48 hrs by SRB assay; assay type: functional; conditions: PC-3, 48 h, read-out: GI
HCT-15 [7] = test: Cytotoxicity against human HCT15 cells at 10 uM after 48 hrs by SRB assay; assay type: functional; conditions: HCT-15, 48 h, read-out: GI
A549 [8] = test: Cytotoxicity against human A549 cells at 30 uM after 48 hrs by SRB assay; assay type: functional; conditions: A549, 48 h, read-out: GI
PC-3 [9] = test: Cytotoxicity against human PC3 cells after 48 hrs by SRB assay; assay type: functional, cell-based; conditions: PC-3, 48 h
THP-1 [10] = test: Inhibition of colony formation in human THP1 cells using crystal violet staining after 24 hrs by clonogenic assay; assay type: functional, cell-based
How it was run: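 THP-1 cells from log-phase culture were plated at clonogenic dilution. After 24 h they were treated for 24 h, then incubated for at least six potential divisions (colonies >50 cells). Colonies were fixed and stained with 6% glutaraldehyde plus 0.5% crystal violet for 30 min, washed with water and air-dried.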

HL-60 [11] = test: Cytotoxicity against human HL60 cells at 30 uM after 48 hrs by SRB assay; assay type: functional; conditions: HL-60, 48 h, read-out: GI
SF-295 [12] = test: Cytotoxicity against human SF295 cells at 10 uM after 48 hrs by SRB assay; assay type: functional; conditions: SF-295, 48 h, read-out: GI
HL-60 [13] = test: Cytotoxicity against human HL60 cells at 10 uM after 48 hrs by SRB assay; assay type: functional; conditions: HL-60, 48 h, read-out: GI
HEp-2 [14] = test: Cytotoxicity against human Hep2 cells at 30 uM after 48 hrs by SRB assay; assay type: functional; conditions: HEp-2, 48 h, read-out: GI
MCF7 [15] = test: Cytotoxicity against human MCF7 cells at 10 uM after 48 hrs by SRB assay; assay type: functional; conditions: MCF7, 48 h, read-out: GI
THP-1 [16] = test: Cytotoxicity against human THP1 cells at 10 uM after 48 hrs by SRB assay; assay type: functional; conditions: THP-1, 48 h, read-out: GI
HL-60 [17] = test: Cytotoxicity against human HL60 cells at 50 uM after 48 hrs by SRB assay; assay type: functional; conditions: HL-60, 48 h, read-out: GI
HCT-15 [18] = test: Cytotoxicity against human HCT15 cells after 48 hrs by SRB assay; assay type: functional, cell-based; conditions: HCT-15, 48 h
THP-1 [19] = test: Cytotoxicity against human THP1 cells at 50 uM after 48 hrs by SRB assay; assay type: functional; conditions: THP-1, 48 h, read-out: GI
HL-60 [20] = test: Cytotoxicity against human HL60 cells after 48 hrs by SRB assay; assay type: functional, cell-based; conditions: HL-60, 48 h
HL-60 [21] = test: Induction of apoptosis in human HL60 cells assessed as change in mitochondrial membrane potential after 24 hrs using rhodamine-123 staining by fluorescence based confocal microscopy analysis; assay type: functional, cell-based
How it was run: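 HL-60 cells (6 × 10⁴/mL/well) were treated for 24 h. Rhodamine-123 (1 µM) was added in serum-free medium 30 min before the end, in the dark. Cells were then washed and resuspended in PBS. Fluorescence loss was viewed by confocal microscopy with 488 nm laser excitation. Each experiment was done twice.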

DU-145 [22] = test: Cytotoxicity against human DU145 cells at 10 uM after 48 hrs by SRB assay; assay type: functional; conditions: DU-145, 48 h, read-out: GI
HEp-2 [23] = test: Cytotoxicity against human Hep2 cells after 48 hrs by SRB assay; assay type: functional, cell-based; conditions: HEp-2, 48 h
SF-295 [24] = test: Cytotoxicity against human SF295 cells after 48 hrs by SRB assay; assay type: functional, cell-based; conditions: SF-295, 48 h
PC-3 [25] = test: Cytotoxicity against human PC3 cells at 50 uM after 48 hrs by SRB assay; assay type: functional; conditions: PC-3, 48 h, read-out: GI
DU-145 [26] = test: Cytotoxicity against human DU145 cells after 48 hrs by SRB assay; assay type: functional, cell-based; conditions: DU-145, 48 h
DU-145 [27] = test: Cytotoxicity against human DU145 cells at 50 uM after 48 hrs by SRB assay; assay type: functional; conditions: DU-145, 48 h, read-out: GI
HL-60 [28] = test: Induction of apoptosis in human HL60 cells assessed as DNA ladder formation after 24 hrs by DNA agarose gel electrophoresis; assay type: functional; how it was run: as §1
HEp-2 [29] = test: Cytotoxicity against human Hep2 cells at 50 uM after 48 hrs by SRB assay; assay type: functional; conditions: HEp-2, 48 h, read-out: GI
A549 [30] = test: Cytotoxicity against human A549 cells at 10 uM after 48 hrs by SRB assay; assay type: functional; conditions: A549, 48 h, read-out: GI
THP-1 [31] = test: Inhibition of cell migration in human THP1 cells at 1 to 30 uM after 24 hrs by wound-healing assay; assay type: functional, cell-based
How it was run: (§2)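 THP-1 monolayers (3×10⁵ cells/mL/well) were scratched with a pipette tip and washed three times with PBS. Test samples were added for 24 h, then fresh medium was added until the control wound healed. Wounds were imaged with a 10× objective at 0 h and 24 h. Migration was quantified as the distance between wound edges.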

A549 [32] = test: Cytotoxicity against human A549 cells after 48 hrs by SRB assay; assay type: functional, cell-based; conditions: A549, 48 h
HCT-15 [33] = test: Cytotoxicity against human HCT15 cells at 50 uM after 48 hrs by SRB assay; assay type: functional; conditions: HCT-15, 48 h, read-out: GI
THP-1 [34] = test: Cytotoxicity against human THP1 cells after 48 hrs by SRB assay; assay type: functional, cell-based; conditions: THP-1, 48 h
MCF7 [35] = test: Cytotoxicity against human MCF7 cells at 50 uM after 48 hrs by SRB assay; assay type: functional; conditions: MCF7, 48 h, read-out: GI
SF-295 [36] = test: Cytotoxicity against human SF295 cells at 50 uM after 48 hrs by SRB assay; assay type: functional; conditions: SF-295, 48 h, read-out: GI
MCF7 [37] = test: Cytotoxicity against human MCF7 cells at 30 uM after 48 hrs by SRB assay; assay type: functional; conditions: MCF7, 48 h, read-out: GI
MCF7 [38] = test: Cytotoxicity against human MCF7 cells after 48 hrs by SRB assay; assay type: functional, cell-based; conditions: MCF7, 48 h
THP-1 [39] = test: Inhibition of cell invasion in human THP1 cells at 1 to 30 uM after 24 hrs by wound-healing assay; assay type: functional, cell-based; how it was run: as §2
A549 [40] = test: Cytotoxicity against human A549 cells at 50 uM after 48 hrs by SRB assay; assay type: functional; conditions: A549, 48 h, read-out: GI
THP-1 [41] = test: Cytotoxicity against human THP1 cells at 30 uM after 48 hrs by SRB assay; assay type: functional; conditions: THP-1, 48 h, read-out: GI
HCT-15 [42] = test: Cytotoxicity against human HCT15 cells at 30 uM after 48 hrs by SRB assay; assay type: functional; conditions: HCT-15, 48 h, read-out: GI
HEp-2 [43] = test: Cytotoxicity against human Hep2 cells at 10 uM after 48 hrs by SRB assay; assay type: functional; conditions: HEp-2, 48 h, read-out: GI

## C=C(C)[C@@H]1CC[C@]2(C(=O)O)CC[C@]3(C)[C@H](CC[C@@H]4[C@@]5(C)CC[C@H](OCc6cn(-c7cccc8c(O)cccc78)nn6)C(C)(C)[C@@H]5CC[C@]43C)[C@@H]12
CV-1
  Activity: Non-toxic
HL-60 [1]
  Activity: Active
DU-145 [2]
  inhibition of growth at 30 µM: 69%
SF-295 [3]
  inhibition of growth at 30 µM: 61%
PC-3 [4]
  inhibition of growth at 10 µM: 35%
HL-60 [5]
  Ratio IC50: 5
PC-3 [6]
  inhibition of growth at 30 µM: 61%
HCT-15 [7]
  inhibition of growth at 10 µM: 40%
A549 [8]
  inhibition of growth at 30 µM: 60%
PC-3 [9]
  IC50: 16 µM
THP-1 [10]
  inhibition: Dose-dependent effect
HL-60 [11]
  inhibition of growth at 30 µM: 95%
SF-295 [12]
  inhibition of growth at 10 µM: 18%
HL-60 [13]
  inhibition of growth at 10 µM: 63%
HEp-2 [14]
  inhibition of growth at 30 µM: 63%
MCF7 [15]
  inhibition of growth at 10 µM: 51%
THP-1 [16]
  inhibition of growth at 10 µM: 51%
HL-60 [17]
  inhibition of growth at 50 µM: 98%
HCT-15 [18]
  IC50: 15 µM
THP-1 [19]
  inhibition of growth at 50 µM: 92%
HL-60 [20]
  IC50: 3.5 µM
HL-60 [21]
  Activity: Dose-dependent effect
DU-145 [22]
  inhibition of growth at 10 µM: 38%
HEp-2 [23]
  IC50: 13 µM
SF-295 [24]
  IC50: 25 µM
PC-3 [25]
  inhibition of growth at 50 µM: 94%
DU-145 [26]
  IC50: 14 µM
DU-145 [27]
  inhibition of growth at 50 µM: 86%
HL-60 [28]
  Activity: Dose-dependent effect
  MED: 20 µM
HEp-2 [29]
  inhibition of growth at 50 µM: 74%
A549 [30]
  inhibition of growth at 10 µM: 42%
THP-1 [31]
  inhibition: Active
A549 [32]
  IC50: 16 µM
HCT-15 [33]
  inhibition of growth at 50 µM: 72%
THP-1 [34]
  IC50: 8 µM
MCF7 [35]
  inhibition of growth at 50 µM: 82%
SF-295 [36]
  inhibition of growth at 50 µM: 87%
MCF7 [37]
  inhibition of growth at 30 µM: 63%
MCF7 [38]
  IC50: 9 µM
THP-1 [39]
  inhibition: Active
A549 [40]
  inhibition of growth at 50 µM: 72%
THP-1 [41]
  inhibition of growth at 30 µM: 82%
HCT-15 [42]
  inhibition of growth at 30 µM: 64%
HEp-2 [43]
  inhibition of growth at 10 µM: 45%
